Measured values from ChEMBL document CHEMBL3352753, “Novel strategy to boost oral anticoagulant activity of blood coagulation enzyme inhibitors based on biotransformation into hydrophilic conjugates” (Bioorg Med Chem, 2014).
Active and inactive are the calls of the source. The rule behind the calls is not given here.

Columns and labels:
Coagulation factor X = Coagulation factor X (Homo sapiens, UniProt P00742); assay: Inhibition of purified factor 10a (unknown origin) using chromogenic substrate S-2222 by spectrophotometry
Coagulation factor X, sequence (P00742 41-179 limits assumed): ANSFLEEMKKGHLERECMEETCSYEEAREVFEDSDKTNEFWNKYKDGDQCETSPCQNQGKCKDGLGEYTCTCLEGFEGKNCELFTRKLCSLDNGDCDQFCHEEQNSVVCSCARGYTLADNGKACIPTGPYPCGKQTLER
Coagulation factor X, sequence (P00742 235-488 limits assumed): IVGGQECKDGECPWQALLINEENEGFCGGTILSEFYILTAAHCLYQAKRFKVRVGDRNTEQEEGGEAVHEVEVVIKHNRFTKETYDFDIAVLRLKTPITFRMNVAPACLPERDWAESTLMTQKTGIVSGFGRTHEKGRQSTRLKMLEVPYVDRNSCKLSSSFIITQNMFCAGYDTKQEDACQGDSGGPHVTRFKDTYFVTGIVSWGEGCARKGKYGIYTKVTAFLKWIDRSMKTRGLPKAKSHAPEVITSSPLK
How it was run: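 Chromogenic assay with S-2222 substrate in 0.05 M Tris-HCl pH 8.4 or 0.15 M NaCl. Reaction started by adding enzyme, and A405 read continuously at 37 °C. IC50 taken from a plot of logit residual activity against log inhibitor concentration. Mean of three separate determinations.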

Prothrombin = Prothrombin (Homo sapiens, UniProt P00734); assay: Inhibition of purified thrombin (unknown origin) using chromogenic substrate S-2238 by spectrophotometry
How it was run: (§1)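 Chromogenic amidolysis started by adding enzyme, with A405 monitored continuously at 37 °C. Thrombin was 0.20 U/mL final with S-2238. Trypsin was 1.0 U/mL final with S-2222. Hydrolysis rate recorded as mOD/min.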

Trypsin = Trypsin (Homo sapiens, UniProt P07477+P07478+P35030); assay: Inhibition of purified trypsin (unknown origin) using chromogenic substrate S-2222 by spectrophotometry; format: protein assay; how it was run: as §1
Plasma [1] = assay: Anticoagulant activity in cynomolgus monkey plasma assessed as concentration required to double prothrombin time by coagulometry; format: functional, Macaca fascicularis
How it was run: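 Citrated cynomolgus monkey blood spun at 3000 rpm for 10 min to give platelet-poor plasma, stored at −40 °C. Prothrombin time measured by coagulometer at 37 °C with thromboplastin, compared against a distilled water control. CT2 (concentration doubling clotting time) estimated from each individual concentration–response curve. Mean of three separate determinations.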

Cynomolgus monkey [2] = assay: Ex vivo anticoagulant activity in cynomolgus monkey plasma at 0.1 mg/kg, iv as single bolus dose measured after 5 mins post dose; format: functional, organism-based; design: dose 0.1 mg/kg; conditions: Macaca fascicularis
How it was run: (§2)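 Cynomolgus monkeys (n = 3) received a single intravenous bolus. Citrated blood was taken 5 min later and platelet-poor plasma prepared by centrifugation. PT expressed relative to normal cynomolgus monkey plasma, as mean + SD.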

Plasma [3] = assay: Drug level in cynomolgus monkey plasma treated with 4'-Bromo-2'-[(5-chloro-2-pyridyl)carbamoyl]-6'-hydroxyl-1-isopropylpiperidine-4-carboxanilide hydrochloride at 10 mg/kg, po as single bolus dose measured after 1 to 24 hrs post dose; format: ADME, organism-based, Macaca fascicularis; design: dose 10 mg/kg, route oral; conditions: in vivo
How it was run: (§3)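 Male cynomolgus monkeys (4.0–4.5 kg, n = 3), fasted, given 10 mg/kg orally as a suspension in 0.5% methylcellulose. Blood sampled at 1, 2, 4, 6, 8, 12 and 24 h and spun to plasma. Samples underwent solid-phase extraction, were dried, reconstituted in mobile phase and measured by LC–MS/MS for parent and glucuronide, with an internal standard. Dose and concentrations expressed as free form. LOQ 10 ng/mL.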

[4] = Lipophilicity, logD of the compound; format: physicochemical; conditions: octanol/water
[5] = Permeability of the compound at pH 6.5 after 2 hrs by PAMPA; format: ADME; conditions: read-out: permeability
How it was run: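 PAMPA in a filter-plate sandwich. Sample was 50 µM final, in buffer with 10% DMSO, filtered before use. Donor was pH 6.5 and acceptor pH 7.4. Plates incubated 2 h at 25 °C in humid air. Donor and acceptor contents quantified by UV spectrum (270–400 nm) against reference standards. n = 2.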

Cynomolgus monkey [6] = assay: Ex vivo anticoagulant activity in cynomolgus monkey plasma at 1 mg/kg, iv as single bolus dose measured after 5 mins post dose; format: functional, organism-based; design: dose 1 mg/kg; conditions: Macaca fascicularis; how it was run: as §2
Cynomolgus monkey [7] = assay: Ex vivo anticoagulant activity in cynomolgus monkey plasma at 1 to 10 mg/kg, po as single bolus dose measured after 5 mins post dose; format: functional, organism-based; conditions: Macaca fascicularis
Cynomolgus monkey [8] = assay: Ex vivo anticoagulant activity in cynomolgus monkey plasma at 1 mg/kg, po as single bolus dose measured after 5 mins post dose; format: functional, organism-based; design: dose 1 mg/kg; conditions: Macaca fascicularis
Plasma [9] = assay: Drug metabolism in cynomolgus monkey plasma assessed as formation of glucuronide metabolite at 10 mg/kg, po as single bolus dose measured after 1 to 24 hrs post dose; format: ADME, organism-based, Macaca fascicularis; design: dose 10 mg/kg, route oral; conditions: in vivo; how it was run: as §3

IC50 (Coagulation factor X) [nM] | IC50 (Prothrombin) [nM] | IC50 (Trypsin) [nM] | Drug metabolism (Plasma [3]) | logD [4] | Papp at 2 h [5] [×10⁻⁶ cm/s] | Drug metabolism (Plasma [9]) | Compound | 2PT (Plasma [1]) [µM] | Activity (Cynomolgus monkey [2]) | Activity (Cynomolgus monkey [6]) | Activity (Cynomolgus monkey [7]) | Activity (Cynomolgus monkey [8])
8.2 | – | – | – | – | – | – | CC(C)N1CCC(C(=O)Nc2c(O)cc(Cl)cc2C(=O)Nc2ccc(Cl)cn2)CC1 | – | – | – | – | –
4.9 | > 100000 | > 100000 | metabolite_detected | -1.1 | – | – | CC(C)N1CCC(C(=O)Nc2c(O[C@@H]3O[C@H](C(=O)O)[C@@H](O)[C@H](O)[C@H]3O)cc(Br)cc2C(=O)Nc2ccc(Cl)cn2)CC1 | 0.28 | Active | – | – | –
5.8 | – | – | – | 1.8 | > 30 | – | CC(C)N1CCC(C(=O)Nc2ccc(Cl)cc2C(=O)Nc2ccc(Cl)cn2)CC1 | 0.22 | – | Active | Active | –
15 | – | – | – | – | – | – | CC(C)N1CCC(C(=O)Nc2c(O[C@@H]3O[C@H](C(=O)O)[C@@H](O)[C@H](O)[C@H]3O)cc(Cl)cc2C(=O)Nc2ccc(Cl)cn2)CC1 | – | – | – | – | –
4 | > 100000 | > 100000 | – | – | > 30 | metabolite_detected | CC(C)N1CCC(C(=O)Nc2c(O)cc(Br)cc2C(=O)Nc2ccc(Cl)cn2)CC1 | 0.31 | – | – | – | Active
